Values joined by “and” are separate entries in the source; they are usually repeats but may differ in a detail not shown here. Equal values may be shown once. Read-outs that look alike come from different tables or passages of the source.
Key:
[1] = target: Human VEGFR-2 (Homo sapiens, UniProt P35968); assay: In vitro VEGFR-2 assay; format: biochemical
[2] = tested on: caspase-3; assay: Western blot, active caspase-3 in HepG-2; format: cell-based, human
Summary of the method: (§1)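 HepG-2 cells exposed 24 h to test compound at 2.3 μM, then probed by western blot for BAX, Bcl-2, active caspase-9 and active caspase-3. Each band is normalized to β-actin and expressed relative to control, and the BAX/Bcl-2 ratio is also tabulated. Values are mean ± SEM of three independent experiments, with significance flagged at p < 0.05, 0.01 and 0.001.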

[3] = tested on: Bcl-2; assay: Western blot, Bcl-2 expression in HepG-2; format: cell-based, human
Summary of the method: as §1

[4] = tested on: primary rat hepatocytes; assay: In vitro cytotoxicity against normal hepatic cells; format: cell-based; details: HepG-2 vs primary rat hepatocytes
[5] = tested on: HepG-2 cells; assay: Cell cycle analysis; format: cell-based, human; details: HepG-2, 17b 2.3 μM
[6] = tested on: BAX; assay: Western blot, BAX expression in HepG-2; format: cell-based, human
Summary of the method: as §1

[7] = tested on: caspase-9; assay: Western blot, active caspase-9 in HepG-2; format: cell-based, human
Summary of the method: as §1

[8] = tested on: BAX/Bcl-2 ratio; assay: Western blot, BAX/Bcl-2 ratio in HepG-2; format: cell-based, human; details: HepG-2 treated 24 h, 2.3 μM; control 1.00; mean ± SEM
Summary of the method: as §1

[9] = tested on: MCF-7; assay: cells; format: cell-based, human
[10] = tested on: HepG-2; assay: MTT anti-proliferative assay, HepG-2; format: cell-based, human
[11] = HepG-2 treated 24 h, 2.3 μM, control 1.00, mean ± SEM

Chain of Human VEGFR-2 (P35968 20-1356): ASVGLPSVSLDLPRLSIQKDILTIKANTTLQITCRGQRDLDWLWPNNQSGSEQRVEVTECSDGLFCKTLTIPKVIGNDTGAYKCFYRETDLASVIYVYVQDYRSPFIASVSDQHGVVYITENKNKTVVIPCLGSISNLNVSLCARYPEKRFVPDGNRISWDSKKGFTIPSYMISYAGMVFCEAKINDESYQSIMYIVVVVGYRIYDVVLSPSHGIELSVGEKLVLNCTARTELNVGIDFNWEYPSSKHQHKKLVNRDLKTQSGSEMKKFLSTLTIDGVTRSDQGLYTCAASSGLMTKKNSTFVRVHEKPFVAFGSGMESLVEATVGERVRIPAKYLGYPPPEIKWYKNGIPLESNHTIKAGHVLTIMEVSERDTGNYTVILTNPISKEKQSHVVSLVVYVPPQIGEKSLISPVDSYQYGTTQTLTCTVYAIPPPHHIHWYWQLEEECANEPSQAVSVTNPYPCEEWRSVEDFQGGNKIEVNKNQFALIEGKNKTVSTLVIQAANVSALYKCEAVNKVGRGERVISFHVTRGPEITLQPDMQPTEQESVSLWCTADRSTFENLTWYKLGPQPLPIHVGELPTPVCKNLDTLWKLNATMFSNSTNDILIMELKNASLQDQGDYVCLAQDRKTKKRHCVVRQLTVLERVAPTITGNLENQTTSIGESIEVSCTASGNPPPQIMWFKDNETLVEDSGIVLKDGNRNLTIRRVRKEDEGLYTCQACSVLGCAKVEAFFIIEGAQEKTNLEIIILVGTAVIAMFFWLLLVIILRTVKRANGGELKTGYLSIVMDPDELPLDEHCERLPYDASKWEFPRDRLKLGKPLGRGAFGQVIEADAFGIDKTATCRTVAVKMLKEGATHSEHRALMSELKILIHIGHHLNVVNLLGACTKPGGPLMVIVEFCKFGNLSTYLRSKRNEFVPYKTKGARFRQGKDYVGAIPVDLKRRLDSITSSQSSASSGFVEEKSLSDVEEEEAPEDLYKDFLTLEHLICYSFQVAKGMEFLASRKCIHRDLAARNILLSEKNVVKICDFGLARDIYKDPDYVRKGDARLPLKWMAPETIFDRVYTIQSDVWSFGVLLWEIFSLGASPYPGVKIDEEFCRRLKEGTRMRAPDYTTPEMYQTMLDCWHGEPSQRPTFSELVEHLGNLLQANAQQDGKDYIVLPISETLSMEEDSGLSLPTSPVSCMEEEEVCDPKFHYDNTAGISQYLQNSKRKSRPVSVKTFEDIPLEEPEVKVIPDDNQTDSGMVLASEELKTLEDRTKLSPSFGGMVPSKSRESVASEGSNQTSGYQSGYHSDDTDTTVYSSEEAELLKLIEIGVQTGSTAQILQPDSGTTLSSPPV

CCCCNC(=O)c1ccc(NC(=O)CSc2nc3ccccc3nc2C)cc1 [Compound 15a, N-Butyl-4-(2-((3-methylquinoxalin-2-yl)thio)acetamido)benzamide]
IC50 [1]: 23.1 ± 0.8 nM

Cc1nc2ccccc2nc1SCC(=O)Nc1ccc(C(=O)Nc2cccc(Cl)c2)cc1 [Compound 15b, N-(3-Chlorophenyl)-4-(2-((3-methylquinoxalin-2-yl)thio)acetamido)benzamide]
IC50 [1]: 3.4 ± 0.2 nM

Cc1nc2ccccc2nc1SCC(=O)Nc1ccc(C(=O)Nc2ccc(O)cc2)cc1 [Compound 15c, N-(4-Hydroxyphenyl)-4-(2-((3-methylquinoxalin-2-yl)thio)acetamido)benzamide]
IC50 [1]: 27.8 ± 1.2 nM

Cc1nc2ccccc2nc1SCC(=O)Nc1ccc(C(=O)Nc2ccc([N+](=O)[O-])cc2O)cc1 [Compound 15d, N-(2-Hydroxy-4-nitrophenyl)-4-(2-((3-methylquinoxalin-2-yl)thio)acetamido)benzamide]
IC50 [1]: 31.5 ± 1.3 nM

Cc1nc2ccccc2nc1SCC(=O)Nc1ccc(C(=O)NNC(=O)c2ccccc2O)cc1 [Compound 16, N-(4-(2-(2-Hydroxybenzoyl)hydrazine-1-carbonyl)phenyl)-2-((3-methylquinoxalin-2-yl)thio)acetamide]
IC50 [1]: 18.5 ± 0.8 nM

CCCCNC(=O)c1ccc(NC(=O)Cn2c(=O)c(C)nc3ccccc32)cc1 [Compound 17a, N-Butyl-4-(2-(3-methyl-2-oxoquinoxalin-1(2H)-yl)acetamido)benzamide]
IC50 [1]: 11.2 ± 0.4 nM

Cc1nc2ccccc2n(CC(=O)Nc2ccc(C(=O)Nc3cccc(Cl)c3)cc2)c1=O [Compound 17b, N-(3-Chlorophenyl)-4-(2-(3-methyl-2-oxoquinoxalin-1(2H)-yl)acetamido)benzamide]
increase of caspase-3 level compared to control cells ([2]; HepG-2, 2.3 μM): 1.8 fold | Protein expression (normalized to β-actin) Caspases-3 [2, 11]: 1.85 ± 0.26 | downregulation of Bcl-2 level ([3]; HepG-2, 2.3 μM): around 3 fold | Protein expression (normalized to β-actin) Bcl-2 [3, 11]: 0.32 ± 0.04 | cytotoxic activity against cancer HepG-2 cell line more than against normal hepatic cells [4]: 10 fold | Cell cycle analysis (%) % G1 [5]: 40.03 ± 2.82 % | Cell cycle analysis (%) % G2/M [5]: 30.38% and 30.38 ± 2.93 % | Cell cycle analysis (%) % S [5]: 28.31 ± 1.01% | Cell cycle analysis (%) % Sub-G1 [5]: 1.27 ± 0.17% | boost of BAX level ([6]; HepG-2, 2.3 μM): approximately 4 fold | Protein expression (normalized to β-actin) BAX [6, 11]: 4.21 ± 0.60 | increase of caspase-9 level compared to control cells ([7]; HepG-2, 2.3 μM): 1.74 fold | Protein expression (normalized to β-actin) Caspases-9 [7, 11]: 1.74 ± 0.20 | Protein expression (normalized to β-actin) BAX/Bcl-2 ratio [8]: 9.30 ± 2.66 | IC50 ([9]; read-out: MCF-7 (IC50), MTT, mean ± S.D. of three experiments): 2.8 ± 0.2 µM | IC50 ([10]; read-out: HepG-2 (IC50), MTT, mean ± S.D. of three experiments): 2.3 ± 0.2 µM

Cc1nc2ccccc2n(CC(=O)Nc2ccc(C(=O)Nc3ccc(O)cc3)cc2)c1=O [Compound 17c, N-(4-Hydroxyphenyl)-4-(2-(3-methyl-2-oxoquinoxalin-1(2H)-yl)acetamido)benzamide]
IC50 [1]: 13.9 ± 0.5 nM

Cc1nc2ccccc2n(CC(=O)Nc2ccc(C(=O)Nc3ccc([N+](=O)[O-])cc3O)cc2)c1=O [Compound 17d, N-(2-Hydroxy-4-nitrophenyl)-4-(2-(3-methyl-2-oxoquinoxalin-1(2H)-yl)acetamido)benzamide]
IC50 [1]: 11.2 ± 0.3 nM | IC50 ([9]; Homo sapiens, MCF7, read-out: MCF-7 (IC50, μM)): 35.2 ± 1.6 µM | IC50 ([10]; Homo sapiens, HepG2, read-out: HepG-2 (IC50, μM)): 22.4 ± 1.3 µM

Cc1nc2ccccc2n(CC(=O)Nc2ccc(C(=O)NNC(=O)c3ccccc3O)cc2)c1=O [Compound 18, N-(4-(2-(2-Hydroxybenzoyl)hydrazine-1-carbonyl)phenyl)-2-(3-methyl-2-oxoquinoxalin-1(2H)-yl)acetamide]
IC50 [1]: 11.2 ± 0.2 nM

CNC(=O)c1cc(Oc2ccc(NC(=O)Nc3ccc(Cl)c(C(F)(F)F)c3)cc2)ccn1 [Sorafenib, sorafenib, reference compound]
cytotoxic activity against cancer HepG-2 cell line more than against normal hepatic cells [4]: 11 fold

— PMC9044819 (RSC Advances, 2021)
